Laboratory results reported in ChEMBL document CHEMBL1121637, “Tumor inhibitory triazenes. 2. Variation of antitumor activity within an homologous series” (J Med Chem, 1980).
One block for each compound: values may come before it.

Key:
[1] = Solubility in sorensen's phosphate buffer at pH 7.4 and 25 degrees Centigrade.
Mus musculus [2] = species on record: Mus musculus; test: Minimum dose that causes 50% increase in life span in TLX/5 lymphoma bearing animal; format: functional
How it was run: (§1)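 Female CBA/LAC mice with subcutaneously transplanted TLX/5 lymphoma. Drug given i.p. in saline (about pH 7.5) once daily for 5 consecutive days, starting 3 days after transplant. Doses ran 12.5–400 mg/kg, with lower doses made by serial dilution. Five mice per dose; survival time compared with 10 untreated controls. ILS ≥20% counted significant. Minimum dose for 50% ILS expressed in mol/kg.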

Mus musculus [3] = test: Percent increase in life span of TLX/5 lymphoma bearing mice at dose of 100 mg/kg; format: functional; how it was run: as §1
Mus musculus [4] = test: Percent increase in life span of TLX/5 lymphoma bearing mice at dose of 12.5 mg/kg; format: functional; how it was run: as §1
Mus musculus [5] = test: Percent increase in life span of TLX/5 lymphoma bearing mice at dose of 200 mg/kg; format: functional; how it was run: as §1
Mus musculus [6] = test: Percent increase in life span of TLX/5 lymphoma bearing mice at dose of 25 mg/kg; format: functional
Mus musculus [7] = test: Percent increase in life span of TLX/5 lymphoma bearing mice at dose of 50 mg/kg; format: functional; how it was run: as §1
[8] = Partition coefficient was determined in octanol-saturated sorenson's pH 7.4 phosphate buffer and buffer-saturated octanol.; format: physicochemical; conditions: octanol/Sorensen's phosphate buffer
How it was run: (§2)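 Compound shaken 1 h at room temperature in 0.1 M Sorenson's phosphate buffer pre-saturated with octanol, filtered. A known volume was then shaken 1 h with a known volume of buffer-saturated octanol. Aqueous phase and initial filtrate diluted in ethanol, filtered, absorbance read at λmax. P = (aqueous vol × absorbance drop)/(final aqueous absorbance × octanol vol). Mean of at least two determinations.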

Mus musculus [9] = test: Percent increase in life span of TLX/5 lymphoma bearing mice at dose of 400 mg/kg; format: functional; how it was run: as §1
Mus musculus [10] = test: Percent increase in life span of TLX/5 lymphoma bearing mice at dose of 100 mg/kg when 10 % acetone/Oil is given as vehicle; format: functional
Mus musculus [11] = test: Percent increase in life span of TLX/5 lymphoma bearing mice at dose of 12.5 mg/kg when 10 % acetone/Oil is given as vehicle; format: functional
Mus musculus [12] = test: Percent increase in life span of TLX/5 lymphoma bearing mice at dose of 200 mg/kg when 10 % acetone/Oil is given as vehicle; format: functional
Mus musculus [13] = test: Percent increase in life span of TLX/5 lymphoma bearing mice at dose of 25 mg/kg when 10 % acetone/Oil is given as vehicle; format: functional
Mus musculus [14] = test: Percent increase in life span of TLX/5 lymphoma bearing mice at dose of 400 mg/kg when 10 % acetone/Oil is given as vehicle; format: functional
Mus musculus [15] = test: Percent increase in life span of TLX/5 lymphoma bearing mice at dose of 50 mg/kg when 10 % acetone/Oil is given as vehicle; format: functional
[16] = Partition coefficient between octanol-saturated sorenson's pH 7.4 phosphate buffer and buffer-saturated octanol.; format: physicochemical; conditions: octanol/Sorensen's phosphate buffer; how it was run: as §2
Mus musculus [17] = species on record: Mus musculus; test: Minimum dose that causes 50% increase in life span in TLX/5 lymphoma bearing mice; format: functional; how it was run: as §1
Mus musculus [18] = test: Percent increase in life span of TLX/5 lymphoma bearing mice at dose of 100 mg/kg 200 mg/kg; format: functional; how it was run: as §1

Structure (SMILES): CCC(C)CN(C)/N=N/c1ccc(C(=O)O)cc1 (centres undefined)
- Solubility [1]: 0.0162 M l-1
- Dose (Mus musculus [2]): 0.0002 mol/kg
- ILS at 100 mg/kg (Mus musculus [3]): 62%
- ILS at 12.5 mg/kg (Mus musculus [4]): 7%
- ILS at 200 mg/kg (Mus musculus [5]): 60%
- ILS at 25 mg/kg (Mus musculus [6]): 11%
- ILS at 50 mg/kg (Mus musculus [7]): 52%
- logD [8]: 1.33
- ILS at 400 mg/kg (Mus musculus [9]): 57%

- Solubility [1]: 4.13e-6 M l-1
Structure (SMILES): CCCCCCCCCCCCN(C)/N=N/c1ccc(C(=O)O)cc1

Structure (SMILES): CN(Cc1ccccc1)/N=N/c1ccc(C(=O)O)cc1
- ILS at 100 mg/kg (Mus musculus [3]): 49%
- ILS at 12.5 mg/kg (Mus musculus [4]): 6%
- ILS at 200 mg/kg (Mus musculus [5]): -59%
- ILS at 25 mg/kg (Mus musculus [6]): 6%
- ILS at 50 mg/kg (Mus musculus [7]): 7%
- ILS at 400 mg/kg (Mus musculus [9]): -61%

Structure (SMILES): CCCCN(C)/N=N/c1ccc(C(=O)O)cc1
- Solubility [1]: 0.0155 M l-1
- Dose (Mus musculus [2]): 5.3e-05 mol/kg
- ILS at 100 mg/kg (Mus musculus [3]): 47%
- ILS at 12.5 mg/kg (Mus musculus [4]): 69%
- ILS at 200 mg/kg (Mus musculus [5]): 20%
- ILS at 25 mg/kg (Mus musculus [6]): 82%
- ILS at 50 mg/kg (Mus musculus [7]): 86%
- logD [8]: 0.97
- ILS at 400 mg/kg (Mus musculus [9]): -31%

Structure (SMILES): CN(C)/N=N/c1ccc(C(=O)O)cc1
- Dose (Mus musculus [2]): 6.2e-05 mol/kg
- ILS at 100 mg/kg (Mus musculus [10]): 49%
- ILS at 100 mg/kg (Mus musculus [3]): 34%
- ILS at 12.5 mg/kg (Mus musculus [4]): 40%
- ILS at 12.5 mg/kg (Mus musculus [11]): 19%
- ILS at 200 mg/kg (Mus musculus [12]): -4%
- ILS at 200 mg/kg (Mus musculus [5]): 0%
- ILS at 25 mg/kg (Mus musculus [6]): 72%
- ILS at 25 mg/kg (Mus musculus [13]): 51%
- ILS at 400 mg/kg (Mus musculus [14]): -36%
- ILS at 50 mg/kg (Mus musculus [15]): 70%
- ILS at 50 mg/kg (Mus musculus [7]): 83%
- logD [8]: -0.44
- ILS at 400 mg/kg (Mus musculus [9]): -34%

Structure (SMILES): C#CCN(C)/N=N/c1ccc(C(=O)O)cc1
- Dose (Mus musculus [2]): 0.00015 mol/kg
- ILS at 100 mg/kg (Mus musculus [3]): 70%
- ILS at 12.5 mg/kg (Mus musculus [4]): 0%
- ILS at 200 mg/kg (Mus musculus [5]): 40%
- ILS at 25 mg/kg (Mus musculus [6]): 36%
- ILS at 50 mg/kg (Mus musculus [7]): 76%
- logD [8]: 0
- ILS at 400 mg/kg (Mus musculus [9]): -18%

Structure (SMILES): C=CCN(C)/N=N/c1ccc(C(=O)O)cc1
- Dose (Mus musculus [2]): 0.00017 mol/kg
- ILS at 100 mg/kg (Mus musculus [3]): 76%
- ILS at 12.5 mg/kg (Mus musculus [4]): 1%
- ILS at 200 mg/kg (Mus musculus [5]): 56%
- ILS at 25 mg/kg (Mus musculus [6]): 11%
- ILS at 50 mg/kg (Mus musculus [7]): 96%
- logD [8]: 0.32
- ILS at 400 mg/kg (Mus musculus [9]): -25%

Structure (SMILES): CCCCCCN(C)/N=N/c1ccc(C(=O)O)cc1
- Solubility [1]: 0.00298 M l-1
- Dose (Mus musculus [2]): 3e-05 mol/kg
- ILS at 100 mg/kg (Mus musculus [3]): 73%
- ILS at 12.5 mg/kg (Mus musculus [4]): 0%
- ILS at 200 mg/kg (Mus musculus [5]): -8%
- ILS at 25 mg/kg (Mus musculus [6]): 0%
- ILS at 50 mg/kg (Mus musculus [7]): 18%
- logD [8]: 1.95
- ILS at 400 mg/kg (Mus musculus [9]): -53%

- Solubility [1]: 0.000171 M l-1
- logD [8]: 2.77
Structure (SMILES): CCCCCCCCN(C)/N=N/c1ccc(C(=O)O)cc1

Structure (SMILES): CCCCCCCN(C)/N=N/c1ccc(C(=O)O)cc1
- Solubility [1]: 0.00041 M l-1
- ILS at 100 mg/kg (Mus musculus [3]): 9%
- ILS at 12.5 mg/kg (Mus musculus [4]): 3%
- ILS at 200 mg/kg (Mus musculus [5]): -19%
- ILS at 25 mg/kg (Mus musculus [6]): 1%
- ILS at 50 mg/kg (Mus musculus [7]): 5%
- logD [8]: 2.58
- ILS at 400 mg/kg (Mus musculus [9]): -48%

Structure (SMILES): CCN(C)/N=N/c1ccc(C(=O)O)cc1
- logD [16]: 0.04
- Dose (Mus musculus [17]): 7e-05 mol/kg
- ILS at 100 mg/kg (Mus musculus [3]): 67%
- ILS at 200 mg/kg (Mus musculus [18]): 27%
- ILS at 12.5 mg/kg (Mus musculus [4]): 44%
- ILS at 25 mg/kg (Mus musculus [6]): 79%
- ILS at 50 mg/kg (Mus musculus [7]): 79%
- ILS at 400 mg/kg (Mus musculus [9]): -21%

Structure (SMILES): CCCCCN(C)/N=N/c1ccc(C(=O)O)cc1
- Solubility [1]: 0.00428 M l-1
- Dose (Mus musculus [2]): 7.1e-05 mol/kg
- ILS at 100 mg/kg (Mus musculus [3]): 61%
- ILS at 12.5 mg/kg (Mus musculus [4]): 10%
- ILS at 200 mg/kg (Mus musculus [5]): -61%
- ILS at 25 mg/kg (Mus musculus [6]): 108%
- ILS at 50 mg/kg (Mus musculus [7]): 75%
- logD [8]: 1.49
- ILS at 400 mg/kg (Mus musculus [9]): -61%

Structure (SMILES): CCCN(C)/N=N/c1ccc(C(=O)O)cc1
- Solubility [1]: 0.0368 M l-1
- Dose (Mus musculus [2]): 9.4e-05 mol/kg
- ILS at 100 mg/kg (Mus musculus [3]): 69%
- ILS at 12.5 mg/kg (Mus musculus [4]): 13%
- ILS at 200 mg/kg (Mus musculus [5]): 57%
- ILS at 25 mg/kg (Mus musculus [6]): 69%
- ILS at 50 mg/kg (Mus musculus [7]): 69%
- logD [8]: 0.46
- ILS at 400 mg/kg (Mus musculus [9]): -3%

Structure (SMILES): CC(C)N(C)/N=N/c1ccc(C(=O)O)cc1
- Dose (Mus musculus [2]): 7e-05 mol/kg
- ILS at 100 mg/kg (Mus musculus [3]): 60%
- ILS at 12.5 mg/kg (Mus musculus [4]): 37%
- ILS at 200 mg/kg (Mus musculus [5]): 45%
- ILS at 25 mg/kg (Mus musculus [6]): 90%
- ILS at 50 mg/kg (Mus musculus [7]): 64%
- logD [8]: 0.34
- ILS at 400 mg/kg (Mus musculus [9]): 35%

Structure (SMILES): CN(C)/N=N/c1[nH]cnc1C(N)=O [DACARBAZINE]
- ILS at 100 mg/kg (Mus musculus [3]): 55%
- ILS at 12.5 mg/kg (Mus musculus [4]): 55%
- ILS at 200 mg/kg (Mus musculus [5]): 61%
- ILS at 25 mg/kg (Mus musculus [6]): 55%
- ILS at 50 mg/kg (Mus musculus [7]): 59%
- ILS at 400 mg/kg (Mus musculus [9]): -11%
